The values that follow come from ChEMBL document CHEMBL1132446, “Design, synthesis, and evaluation of Phe-Gly mimetics: heterocyclic building blocks for pseudopeptides” (J Med Chem, 1999).

Numbered stars: 1 amine (or outer) side, 2 acyl side, 3 side chain; on linkers, the order of the positions; unused ones are H or OH. Square brackets hold non-standard residues; d marks the D form. Peptide text beside a SMILES is read from it. X9 = O=C(Cc1nnc([C@H](Cc2ccccc2)N[*:1])[nH]1)[*:2]; X7 = O=C(c1nnc([C@H](Cc2ccccc2)N[*:1])[nH]1)[*:2]; X3 = O=C(c1nnc([C@H](Cc2ccccc2)N[*:1])o1)[*:2]; X4 = O=C(c1noc([C@H](Cc2ccccc2)N[*:1])n1)[*:2]

One assay deals with Substance-P receptor (Rattus norvegicus, UniProt P14600). The assay can be described thus: Affinity for rat Tachykinin receptor 1 determined in displacement screening by using radioligand 3,4-[3H]-(L-Pro e2) SP.
Substance-P receptor, sequence (P14600 whole entry): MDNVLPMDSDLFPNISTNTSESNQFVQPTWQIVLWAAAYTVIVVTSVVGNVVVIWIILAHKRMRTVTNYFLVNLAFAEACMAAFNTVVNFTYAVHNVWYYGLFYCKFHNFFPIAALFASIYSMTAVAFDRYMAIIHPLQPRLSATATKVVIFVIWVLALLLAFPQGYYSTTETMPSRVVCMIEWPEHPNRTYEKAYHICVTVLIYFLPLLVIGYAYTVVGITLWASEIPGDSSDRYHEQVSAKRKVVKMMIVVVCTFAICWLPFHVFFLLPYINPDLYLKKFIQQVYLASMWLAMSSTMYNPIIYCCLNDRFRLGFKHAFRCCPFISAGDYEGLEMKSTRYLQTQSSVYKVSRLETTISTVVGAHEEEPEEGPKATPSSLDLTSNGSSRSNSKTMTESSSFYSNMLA
The target in assay [1] is T1, Mu-type opioid receptor (Rattus norvegicus, UniProt P33535). The experiment in a line: The compound was tested for binding affinity towards rat Opioid receptor mu 1 by displacing [3H]DAMGO.
T1 sequence (P33535 whole entry): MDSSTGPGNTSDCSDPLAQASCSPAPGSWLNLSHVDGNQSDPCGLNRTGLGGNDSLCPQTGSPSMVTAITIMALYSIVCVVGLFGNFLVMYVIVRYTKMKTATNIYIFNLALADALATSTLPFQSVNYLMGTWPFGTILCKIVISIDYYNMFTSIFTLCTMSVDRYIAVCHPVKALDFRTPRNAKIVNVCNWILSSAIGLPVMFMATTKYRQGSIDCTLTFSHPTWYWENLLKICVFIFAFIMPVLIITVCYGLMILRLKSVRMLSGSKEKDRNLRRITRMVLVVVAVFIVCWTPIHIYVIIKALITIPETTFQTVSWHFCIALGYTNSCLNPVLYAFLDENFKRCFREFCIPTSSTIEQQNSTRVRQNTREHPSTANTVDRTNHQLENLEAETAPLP
Assay [2] in a line: Retention time of the compound. An outline of the steps: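 Analytical reversed-phase HPLC on a C-18 column (8 × 100 mm), eluting with CH3CN/H2O/0.1% TFA gradients. The gradient differs by compound: 0-60% at 1 mL/min over 30 min, or 5-65%, 20-60% or 0-60% at 0.5 mL/min over 30 min.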
The target of assay [3] is T1, Mu-type opioid receptor. The experiment in a line: The compound was tested for binding affinity towards [3H]DAMGO, in rat Opioid receptor mu 1. An outline of the steps:
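Rat whole-brain (minus cerebellum) membranes from sucrose homogenisation, differential centrifugation and hypotonic lysis, in 50 mM Tris-HCl pH 7.4. […] Incubation 30 min at 25 °C, ended by filtration on PEI-soaked GF-C filters. Triplicates, three experiments, IC50 as mean ± SEM.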

Consider `CSCC[C@H](NC(=O)[C@H](CC(C)C)NC(=O)Cc1noc([C@H](Cc2ccccc2)NC(=O)[C@H](Cc2ccccc2)NC(=O)[C@H](CCC(N)=O)NC(=O)[C@H](CCC(N)=O)NC(=O)[C@@H]2CCCN2C(=O)[C@H](CCCCN)NC(=O)[C@@H]2CCCN2C(=O)[C@@H](N)CCCN=C(N)N)n1)C(N)=O` (stereo in doubt; form 2), for which the IC50 at Substance-P receptor is 0.307 µM.
`C[C@@H](NC(=O)[C@@H](N)Cc1ccc(O)cc1)C(=O)N[C@@H](Cc1ccccc1)c1nnc(C(=O)N[C@@H](Cc2ccc(O)cc2)C(=O)N2CCC[C@H]2C(=O)N[C@@H](CO)C(N)=O)[nH]1`: the IC50 was above 1 µM at Substance-P receptor and 0.49 µM on Mu-type opioid receptor [1].
In assay [2], `C[C@@H](NC(=O)[C@@H](N)Cc1ccc(O)cc1)C(=O)N[C@@H](Cc1ccccc1)c1nnc(N[C@@H](Cc2ccc(O)cc2)C(=O)N2CCC[C@H]2C(=O)N[C@@H](CO)C(N)=O)o1` yielded a Retention time of 22 min.
For `C[C@@H](NC(=O)[C@@H](N)Cc1ccc(O)cc1)C(=O)N[C@@H](Cc1ccccc1)c1nc(C(=O)N[C@@H](Cc2ccc(O)cc2)C(=O)N2CCC[C@H]2C(=O)N[C@@H](CO)C(N)=O)no1`, the IC50 was above 1 µM on Substance-P receptor and 0.017 µM at Mu-type opioid receptor [1].
At Substance-P receptor, `C[C@@H](NC(=O)[C@@H](N)Cc1ccc(O)cc1)C(=O)NCC(=O)N(C)[C@@H](Cc1ccccc1)C(=O)NCCO` [DAMGO] had an IC50 above 1 µM.
For the compound `C[C@@H](NC(=O)[C@@H](N)Cc1ccc(O)cc1)C(=O)N[C@@H](Cc1ccccc1)c1n[nH]c(CN[C@@H](Cc2ccc(O)cc2)C(=O)N2CCC[C@H]2C(=O)N[C@@H](CO)C(N)=O)n1`, the Retention time in assay [2] amounted to 20.2 min.
On Substance-P receptor, `CSCC[C@H](NC(=O)[C@H](CC(C)C)NC(=O)c1nnc([C@H](Cc2ccccc2)NC(=O)[C@H](Cc2ccccc2)NC(=O)[C@H](CCC(N)=O)NC(=O)[C@H](CCC(N)=O)NC(=O)[C@@H]2CCCN2C(=O)[C@H](CCCCN)NC(=O)[C@@H]2CCCN2C(=O)[C@@H](N)CCCNC(=N)N)o1)C(N)=O` (H-RPKPQQF[X3]LM-NH2) registered an IC50 above 1 µM.
In assay [2], `C[C@@H](NC(=O)[C@@H](N)Cc1ccc(O)cc1)C(=O)N[C@@H](Cc1ccccc1)c1nnc(CN[C@@H](Cc2ccc(O)cc2)C(=O)N2CCC[C@H]2C(=O)N[C@@H](CO)C(N)=O)o1` had a Retention time of 34 min.
In assay [2], `C[C@@H](NC(=O)[C@@H](N)Cc1ccc(O)cc1)C(=O)N[C@@H](Cc1ccccc1)c1nc(N[C@@H](Cc2ccc(O)cc2)C(=O)N2CCC[C@H]2C(=O)N[C@@H](CO)C(N)=O)no1` showed a Retention time of 22.7 min.
Consider `CSCC[C@H](NC(=O)[C@H](CC(C)C)NC(=O)c1noc([C@H](Cc2ccccc2)NC(=O)[C@H](Cc2ccccc2)NC(=O)[C@H](CCC(N)=O)NC(=O)[C@H](CCC(N)=O)NC(=O)[C@@H]2CCCN2C(=O)[C@H](CCCCN)NC(=O)[C@@H]2CCCN2C(=O)[C@@H](N)CCCN=C(N)N)n1)C(N)=O` (H-RPKPQQF[X4]LM-NH2), for which the half-inhibitory concentration (IC50) on Substance-P receptor was above 1 µM.
With `C[C@@H](NC(=O)[C@@H](N)Cc1ccc(O)cc1)C(=O)N[C@@H](Cc1ccccc1)c1nc(CN[C@@H](Cc2ccc(O)cc2)C(=O)N2CCC[C@H]2C(=O)N[C@@H](CO)C(N)=O)no1`, the Retention time in assay [2] stood at 21 min.
The compound `CC(C)(C)OC(=O)N[C@@H](Cc1ccccc1)c1nc(CCO)no1` registered a Retention time in assay [2] of 30.9 min.
As to `C[C@@H](NC(=O)[C@@H](N)Cc1ccc(O)cc1)C(=O)N[C@@H](Cc1ccccc1)c1n[nH]c(CC(=O)N[C@@H](Cc2ccc(O)cc2)C(=O)N2CCC[C@H]2C(=O)N[C@@H](CO)C(N)=O)n1`, the IC50 at Substance-P receptor was above 1 µM; on Mu-type opioid receptor [1] it was 0.021 µM.
The like results for `C[C@@H](NC(=O)[C@@H](N)Cc1ccc(O)cc1)C(=O)N[C@@H](Cc1ccccc1)c1nnc(CC(=O)N[C@@H](Cc2ccc(O)cc2)C(=O)N2CCC[C@H]2C(=O)N[C@@H](CO)C(N)=O)o1` were, in that order, above 1 µM and 0.031 µM.
For `C[C@@H](NC(=O)[C@@H](N)Cc1ccc(O)cc1)C(=O)N[C@@H](Cc1ccccc1)C(=O)NCC(=O)N[C@@H](Cc1ccc(O)cc1)C(=O)N1CCC[C@H]1C(=O)N[C@@H](CO)C(N)=O` [DERMORPHIN], the IC50 at Substance-P receptor was above 1 µM; on Mu-type opioid receptor [3] it was 0.0062 µM.
In turn, `CSCC[C@H](NC(=O)[C@H](CC(C)C)NC(=O)Cc1nnc([C@H](Cc2ccccc2)NC(=O)[C@H](Cc2ccccc2)NC(=O)[C@H](CCC(N)=O)NC(=O)[C@H](CCC(N)=O)NC(=O)[C@@H]2CCCN2C(=O)[C@H](CCCCN)NC(=O)[C@@H]2CCCN2C(=O)[C@@H](N)CCCNC(=N)N)[nH]1)C(N)=O` (H-RPKPQQF[X9]LM-NH2) came in with an IC50 on Substance-P receptor above 1 µM.
`C[C@@H](NC(=O)[C@@H](N)Cc1ccc(O)cc1)C(=O)N[C@@H](Cc1ccccc1)c1nc(CC(=O)N[C@@H](Cc2ccc(O)cc2)C(=O)N2CCC[C@H]2C(=O)N[C@@H](CO)C(N)=O)no1`: the results for the IC50 on Substance-P receptor and on Mu-type opioid receptor [1] were above 1 µM and 0.012 µM, respectively.
Compound `CCOC(=O)Cc1n[nH]c([C@H](Cc2ccccc2)NC(=O)OC(C)(C)C)n1` displayed a Retention time in assay [2] of 22.1 min.
As for `C[C@@H](NC(=O)[C@@H](N)Cc1ccc(O)cc1)C(=O)N[C@@H](Cc1ccccc1)c1nnc(C(=O)N[C@@H](Cc2ccc(O)cc2)C(=O)N2CCC[C@H]2C(=O)N[C@@H](CO)C(N)=O)o1`, the IC50 at Substance-P receptor was above 1 µM; on Mu-type opioid receptor [1], 0.02 µM.
In the case of `CSCC[C@H](NC(=O)[C@H](CC(C)C)NC(=O)c1nnc([C@H](Cc2ccccc2)NC(=O)[C@H](Cc2ccccc2)NC(=O)[C@H](CCC(N)=O)NC(=O)[C@H](CCC(N)=O)NC(=O)[C@@H]2CCCN2C(=O)[C@H](CCCCN)NC(=O)[C@@H]2CCCN2C(=O)[C@@H](N)CCCNC(=N)N)[nH]1)C(N)=O` (H-RPKPQQF[X7]LM-NH2), the IC50 on Substance-P receptor was above 1 µM.
On the same count and under the same terms, under `CSCC[C@H](NC(=O)[C@H](CC(C)C)NC(=O)Cc1noc([C@H](Cc2ccccc2)NC(=O)[C@H](Cc2ccccc2)NC(=O)[C@H](CCC(N)=O)NC(=O)[C@H](CCC(N)=O)NC(=O)[C@@H]2CCCN2C(=O)[C@H](CCCCN)NC(=O)[C@@H]2CCCN2C(=O)[C@@H](N)CCCN=C(N)N)n1)C(N)=O` (stereo in doubt; form 1) stands above 1 µM.
Take `C[C@@H](NC(=O)[C@@H](N)Cc1ccc(O)cc1)C(=O)N[C@@H](Cc1ccccc1)c1n[nH]c(N[C@@H](Cc2ccc(O)cc2)C(=O)N2CCC[C@H]2C(=O)N[C@@H](CO)C(N)=O)n1`: the Retention time in assay [2] is 20.6 min.
